Measured values as given in ChEMBL document CHEMBL3259660, “Haloemodin as novel antibacterial agent inhibiting DNA gyrase and bacterial topoisomerase I” (J Med Chem, 2014).
≈ marks a conversion by molar mass, not a printed value. Calls of active or inactive are those of the source. The rule behind the calls is not given here.

Key:
Escherichia coli [1] = test: Antibacterial activity against Escherichia coli assessed as growth inhibition by agar dilution assay; assay type: functional, organism-based
In short: (§1)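 Agar dilution MIC per CLSI (aerobic and anaerobic methods); compounds dissolved in DMSO, reference antibiotics in sterile water. MIC taken as lowest concentration with no visible growth; determined at least twice on separate days, higher value reported. Clinical isolate ranges summarized as MIC50/MIC90.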

[2] = target: DNA gyrase (Staphylococcus aureus) (UniProt P0A0K8+P20831); test: Inhibition of Staphylococcus aureus DNA gyrase-mediated pHOT-1 supercoiling at 30 uM after 30 mins by agarose gel electrophoresis in presence of ATP; assay type: protein-complex assay
Sequence of DNA gyrase (Staphylococcus aureus) (P0A0K8 2-644 limits assumed): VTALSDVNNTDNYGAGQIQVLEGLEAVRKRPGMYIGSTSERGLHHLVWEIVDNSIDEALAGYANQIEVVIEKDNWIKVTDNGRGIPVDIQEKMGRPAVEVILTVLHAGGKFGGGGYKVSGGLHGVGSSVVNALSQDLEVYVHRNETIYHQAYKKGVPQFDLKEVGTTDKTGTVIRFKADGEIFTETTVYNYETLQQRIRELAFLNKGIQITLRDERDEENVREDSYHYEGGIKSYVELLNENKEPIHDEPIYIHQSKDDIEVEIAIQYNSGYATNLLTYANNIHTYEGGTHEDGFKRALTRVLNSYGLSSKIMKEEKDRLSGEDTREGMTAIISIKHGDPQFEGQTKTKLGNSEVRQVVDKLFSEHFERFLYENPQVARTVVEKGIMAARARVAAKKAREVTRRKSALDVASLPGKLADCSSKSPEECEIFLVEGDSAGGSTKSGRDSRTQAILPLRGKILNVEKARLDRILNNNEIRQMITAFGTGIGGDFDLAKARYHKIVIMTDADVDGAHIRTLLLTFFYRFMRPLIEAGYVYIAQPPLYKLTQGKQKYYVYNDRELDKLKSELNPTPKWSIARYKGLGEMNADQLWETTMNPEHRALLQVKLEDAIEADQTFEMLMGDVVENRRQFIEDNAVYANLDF
Sequence of DNA gyrase (Staphylococcus aureus) (P20831 whole entry partner): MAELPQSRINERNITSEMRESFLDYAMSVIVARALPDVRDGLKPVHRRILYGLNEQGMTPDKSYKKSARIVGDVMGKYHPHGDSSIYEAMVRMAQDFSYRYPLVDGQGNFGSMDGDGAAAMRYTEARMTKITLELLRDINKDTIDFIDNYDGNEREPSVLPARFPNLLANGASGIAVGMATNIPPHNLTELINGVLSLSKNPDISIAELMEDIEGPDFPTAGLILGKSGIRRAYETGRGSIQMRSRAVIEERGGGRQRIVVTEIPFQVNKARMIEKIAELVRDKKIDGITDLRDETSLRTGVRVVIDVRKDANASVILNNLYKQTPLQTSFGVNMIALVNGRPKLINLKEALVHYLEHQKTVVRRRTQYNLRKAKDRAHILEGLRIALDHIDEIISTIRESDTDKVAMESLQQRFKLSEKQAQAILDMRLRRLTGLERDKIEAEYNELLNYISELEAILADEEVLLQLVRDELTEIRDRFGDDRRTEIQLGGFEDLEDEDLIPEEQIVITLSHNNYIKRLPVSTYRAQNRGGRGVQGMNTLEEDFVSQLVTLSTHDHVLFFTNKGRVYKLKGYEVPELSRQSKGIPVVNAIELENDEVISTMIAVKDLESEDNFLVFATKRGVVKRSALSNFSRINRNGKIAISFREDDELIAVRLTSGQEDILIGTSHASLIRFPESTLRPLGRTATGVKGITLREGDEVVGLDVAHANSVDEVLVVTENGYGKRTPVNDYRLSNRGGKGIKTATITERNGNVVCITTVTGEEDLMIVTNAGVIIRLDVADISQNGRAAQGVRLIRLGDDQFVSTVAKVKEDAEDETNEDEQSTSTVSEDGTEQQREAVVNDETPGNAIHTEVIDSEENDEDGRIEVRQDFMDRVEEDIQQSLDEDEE
In short: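 Supercoiling: 100 ng relaxed pHOT-1 with 1 U S. aureus or E. coli gyrase and graded compound concentrations, ATP present, 37 °C for 30 min. Stopped with 10% SDS, 1% agarose electrophoresis, ethidium bromide staining, UV imaging; ciprofloxacin positive control.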

[3] = Binding affinity to supercoiled pHOT-1 DNA assessed as unwinding of DNA helix by measuring distribution of topoisomers at 10 to 150 uM treated 15 mins prior to human topoisomerase 1 addition for 30 mins by agarose gel electrophoresis
Enterococcus faecalis = test: microbe, parasite or virus in culture; assay type: functional; details: ATCC 29212
[4] = Binding affinity to supercoiled pHOT-1 DNA assessed as unwinding of DNA helix by measuring shift of negative to positive supercoiled pHOT-1 at 10 to 150 uM treated 15 mins prior to human topoisomerase 1 addition for 30 mins by agarose gel electrophoresis
Escherichia coli [5] = test: Antibacterial activity against Escherichia coli PQ 37 harboring OM permeability barrier mutant assessed as growth inhibition by agar dilution assay; assay type: functional
In short: (§2)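 CLSI agar dilution MIC against aerobic and anaerobic strains. Test compounds were dissolved in DMSO and reference antibiotics in sterile water. MIC was taken as the lowest concentration showing no bacterial growth. Each MIC was determined at least twice on separate days, and the higher value was reported. E. coli PQ 37 was cultured in LA medium.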

Enterococcus faecium [6] = test: Antibacterial activity against vancomycin-sensitive Enterococcus faecium assessed as growth inhibition by agar dilution assay; assay type: functional
[7] = Cytotoxicity against CHL cells assessed as cell viability at 0.064 mg/ml after 24 hrs by MTT assay; assay type: cell-based, Cricetulus griseus; details: chinese hamster
In short: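 CHL fibroblasts seeded at about 5 × 10^4 cells/mL, incubated overnight at 37 °C, 5% CO2, then exposed to compound at different concentrations for 24 h. Viability read by MTT, absorbance at 570 nm, relative to cells in medium alone (100%). Triplicate.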

[8] = In vivo acute toxicity in iv dosed Kunming mouse; assay type: organism-based
In short: (§3)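 Male and female adult Kunming mice (18−22 g) received a single intravenous injection at various doses (n = 10 per group, 200 μL per mouse). Compound was given in polyethylene glycol−water (1:1, v/v), and controls received vehicle alone. Mortality was recorded for 7 days. LD50 was estimated by probit analysis.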

Bacteroides fragilis = test: Antibacterial activity against Bacteroides fragilis assessed as growth inhibition by agar dilution assay; assay type: functional; in short: as §1
Pseudomonas aeruginosa = test: Antibacterial activity against Pseudomonas aeruginosa ATCC 27853 assessed as growth inhibition by agar dilution assay; assay type: functional; in short: as §1
[9] = target: T1, DNA topoisomerase 1 (Escherichia coli (strain K12)) (UniProt P06612); test: Inhibition of Escherichia coli topoisomerase 1-mediated pHOT-1 DNA relaxation at >90 uM treated with pHOT-1 substrate for 15 mins prior to enzyme addition for 30 mins by agarose gel electrophoresis
T1 sequence (whole entry): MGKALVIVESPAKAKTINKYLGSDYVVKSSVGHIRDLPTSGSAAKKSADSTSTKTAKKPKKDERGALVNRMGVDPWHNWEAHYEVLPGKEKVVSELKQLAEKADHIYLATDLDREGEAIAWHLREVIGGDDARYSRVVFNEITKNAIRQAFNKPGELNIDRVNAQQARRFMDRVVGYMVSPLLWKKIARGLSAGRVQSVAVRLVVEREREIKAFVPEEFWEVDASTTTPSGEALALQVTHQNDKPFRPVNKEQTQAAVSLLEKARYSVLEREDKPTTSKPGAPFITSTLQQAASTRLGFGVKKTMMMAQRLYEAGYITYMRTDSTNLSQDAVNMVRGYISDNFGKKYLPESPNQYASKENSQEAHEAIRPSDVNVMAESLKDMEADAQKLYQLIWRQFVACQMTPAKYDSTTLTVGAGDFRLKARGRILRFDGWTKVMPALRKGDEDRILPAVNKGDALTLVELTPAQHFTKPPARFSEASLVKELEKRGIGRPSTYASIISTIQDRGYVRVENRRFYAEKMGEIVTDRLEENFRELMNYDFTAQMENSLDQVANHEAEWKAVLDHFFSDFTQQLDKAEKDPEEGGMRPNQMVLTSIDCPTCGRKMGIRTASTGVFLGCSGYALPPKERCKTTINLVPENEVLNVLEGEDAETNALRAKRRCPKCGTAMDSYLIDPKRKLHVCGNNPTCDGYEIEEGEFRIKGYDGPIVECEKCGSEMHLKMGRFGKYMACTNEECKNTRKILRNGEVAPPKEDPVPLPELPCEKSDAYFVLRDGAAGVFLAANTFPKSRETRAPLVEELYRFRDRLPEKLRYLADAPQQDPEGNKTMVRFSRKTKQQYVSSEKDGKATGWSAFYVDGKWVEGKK

[10] = target: T1, DNA topoisomerase 1 (Escherichia coli (strain K12)); test: Inhibition of Escherichia coli topoisomerase 1-mediated pHOT-1 DNA relaxation treated with pHOT-1 substrate for 15 mins prior to enzyme addition for 30 mins by agarose gel electrophoresis
Staphylococcus aureus = test: Antibacterial activity against methicillin-resistant Staphylococcus aureus assessed as growth inhibition by agar dilution assay; assay type: functional; in short: as §2
Streptococcus pneumoniae = test: Antibacterial activity against Streptococcus pneumoniae ATCC 49619 assessed as growth inhibition by agar dilution assay; assay type: functional; in short: as §1
Enterococcus faecium [11] = test: Antibacterial activity against vancomycin-resistant Enterococcus faecium assessed as growth inhibition by agar dilution assay; assay type: functional
Mus musculus = test: In vivo acute toxicity in Kunming mouse assessed as mortality at 100 mg/kg, iv administered as single dose measured within 7 days; assay type: organism-based; design: dose 100 mg/kg, route intravenous; details: 168 h; in short: as §3

With `Cc1cc(O)c2c(c1)C(=O)c1c(I)c(O)c(I)c(O)c1C2=O` the “growth inhibition (GI)” value (Escherichia coli [1]) was “inactive”, the inhibition [2] was “Active” and the Activity [3] was “inactive”. The MIC (Enterococcus faecalis) was 16 µg/mL (≈ 30.6 µM), the Activity [4] was “inactive” and the MIC (Escherichia coli [5]) was 8 µg/mL (≈ 15.3 µM). For the same compound, the MIC (Enterococcus faecium [6]) was 16 µg/mL (≈ 30.6 µM), the Activity [7] was “Non-toxic” and the LD50 [8] was 110 mg/kg. For the same compound, the MIC (Bacteroides fragilis) was 64 µg/mL (≈ 123 µM), the MIC (Pseudomonas aeruginosa) was greater than 256 µg/mL and the inhibition [9] was “Active”. The inhibition [10] was “Dose-dependent effect”, the MIC (Staphylococcus aureus) was 4 µg/mL (≈ 7.66 µM) and the MIC (Streptococcus pneumoniae) was 64 µg/mL (≈ 123 µM). The MIC (Enterococcus faecium [11]) was 8 µg/mL (≈ 15.3 µM) and the Activity (Mus musculus) was “Non-toxic”.
